Assay results taken from ChEMBL document CHEMBL1124173, “Enantiomers of 7-(2,3-epoxypropoxy)actinomycin D as dual-action DNA-acting antitumor agents” (J Med Chem, 1988).
Numbered stars: 1 amine (or outer) side, 2 acyl side, 3 side chain; on linkers, the order of the positions; unused ones are H or OH. Bridge positions count the residues as written; N and C are the ends. Square brackets hold non-standard residues; d marks the D form. Peptide text beside a SMILES is read from it. I, II: the chains in the order shown. Actinocin(1to9) = Cc1c2oc3c(C)ccc(C(=O)[*:2])c3nc-2c(C(=O)[*:1])c(N)c1=O; NMeV = CN[C@H](C(=O)O)C(C)C; Sar = CNCC(=O)O

Experiments:
B16 = test: In vitro 50% Growth inhibition of sensitive B16 cells.; assay type: functional, Mus musculus; settings: read-out: ID50 (the source's name)
In short: (§1)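 Actively growing tumor cells in vitro (actinomycin-resistant P388/ADR leukemia; sensitive B16 melanoma); ID50 is concentration (nM) needed for 50% growth inhibition.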

L1210 [1] = test: 50% Inhibition of growth of L1210 cells in culture.; assay type: functional, Mus musculus; settings: read-out: ID50 (the source's name)
In short: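 L1210 leukemia cells growing actively in culture; ID50 is drug concentration (nM) giving 50% inhibition of growth relative to untreated L1210 cells.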

L1210 [2] = test: Optimal dose per injection, administered ip on days 1, 5, and 9, ip inoculation with 10E5 L1210 cells per CDF1 mouse on day 0.; assay type: functional
In short: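 CDF1 mice inoculated ip with 10^5 L1210 cells on day 0; drugs given ip on days 1, 5 and 9. Optimal dose in mg/kg per injection. %ILS is increase in median life span of treated dying mice over untreated tumor-bearing mice; survivors counted beyond 60 days, 9 per group.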

Mus musculus [3] = organism: Mus musculus; test: Antitumor activity measured as % increase in life span, against C26 colon carcinoma.; assay type: functional
In short: (§2)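 C26 primary colon carcinoma cells (trypan blue excluding, 2.5 × 10^5 cells/mouse) implanted in CDF1 mice on day 0. Drug given ip on days 1, 5 and 9 in 0.1 mL 5% v/v Me2SO-saline at optimal dose. Read-out is median survival time; %ILS is drug-treated over control, excluding survivors. Sixty-day survivors are counted.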

Mus musculus [4] = organism: Mus musculus; test: percent increase in median life time (%ILS) measured in mice bearing leukemia L!210; assay type: functional
In short: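 CDF1 mice inoculated ip with 10^5 L1210 cells on day 0. Drug given ip on days 1, 5 and 9 at the optimal dose in mg/kg per injection. %ILS is the increase in median life span of treated dying animals versus untreated tumor-bearing mice. Over-60-day survivors are counted; 9 mice per group.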

Mus musculus [5] = test: Antitumor activity measured as % increase in life span, for ip administration of compound and ip inoculation of B16 melanoma.; assay type: functional
In short: (§3)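 B16 brei (tumor weight/Hank's balanced salt solution 1:5, 0.2 mL) implanted sc or ip into groups of nine BDF1 mice on day 0. Drug given iv on day 1 (sc tumor) or ip on days 1, 5 and 9 (ip tumor), in 0.1 mL 5% v/v Me2SO-saline. Read-out is median survival time and %ILS versus untreated controls, excluding sixty-day survivors.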

Mus musculus [6] = organism: Mus musculus; test: Antitumor activity measured as optimal dose, against C26 colon carcinoma.; assay type: functional
In short: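 Primary colon C26 carcinoma cells (trypan blue excluding, 2.5 × 10^5 cells/mouse) implanted in CDF1 mice on day 0. Drug given ip on days 1, 5 and 9 in 0.1 mL 5% v/v Me2SO-saline. Optimal dose in […]; %ILS and 60-day survivors scored.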

Mus musculus [7] = test: Antitumor activity measured as median survival time, for ip administration and ip inoculation of B16 melanoma.; assay type: functional; in short: as §3
Mus musculus [8] = organism: Mus musculus; test: Antitumor activity measured as median survival time, against C26 colon carcinoma.; assay type: functional; in short: as §2
P388/ADR [9] = test: Antitumor activity measured as Median survival time in days against P388/ADR, in ip implanted CDF1 mice, treated ip, qd 1-9; assay type: functional, Mus musculus
In short: (§4)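 P388/ADR leukemia, a P388/S subline made resistant to intercalators, implanted ip in CDF1 mice. Drug given ip daily on days 1-9 at optimal dose. Read-out is median survival time of tumor-bearing mice and %ILS of treated dying animals versus controls. Survivors beyond 60 days are counted; 10 mice per group.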

P388/ADR [10] = test: Antitumor activity against P388/ADR, in ip implanted CDF1 mice, treated ip, qd 1-9 measured as optimal dose; assay type: functional, Mus musculus
In short: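 P388/ADR leukemia implanted ip in CDF1 mice; drugs given ip once daily on days 1-9. Optimal dose recorded alongside median survival time and % increase in median life span of treated dying mice versus controls; survivors counted as >60-day survivors per group of 10.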

P388/ADR [11] = test: In vitro 50% Growth inhibition of actinomycin resistant P388/ADR cells; assay type: functional, Mus musculus; settings: read-out: ID50 (the source's name); in short: as §1
P388/ADR [12] = test: Antitumor activity measured as %ILS against P388/ADR, in ip implanted CDF1 mice, treated ip, qd 1-9; assay type: functional, Mus musculus; in short: as §4
Mus musculus [13] = organism: Mus musculus; test: Antitumor activity measured as optimal dose, for B16 melanoma.
Mus musculus [14] = test: Antitumor activity measured as median survival time, for iv administration and sc inoculation of B16 melanoma.
Mus musculus [15] = test: Antitumor activity measured as % increase in life span, for iv administration of compound and sc inoculation of B16 melanoma.
L1210 [16] = test: Inhibition of synthesis of [methyl-14C] thymidine into DNA, in L1210 cells.; assay type: functional, cell-based, Mus musculus; settings: Mus musculus, L1210
In short: (§5)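 Actively growing L1210 cells in vitro. Incorporation of [5-3H]uridine into RNA, or [methyl-14C]thymidine into DNA, compared with untreated cells. IC50 is micromolar drug concentration giving 50% reduction in incorporation rate.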

Mus musculus [17] = test: Antitumor activity measured as median survival time, for iv administration and sc inoculation of B16 melanoma.; remark: listed apart in the source
Mus musculus [18] = test: Antitumor activity measured as % increase in life span, for iv administration of compound and sc inoculation of B16 melanoma.; remark: listed apart in the source
[19] = Molar ratio of DNA to total amount of compound that is bound both intercalatively and covalently to calf thymus DNA helix; assay type: functional
In short: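 [3H]Drug and purified calf thymus DNA dialyzed at 37 °C in Tris HCl pH 7.4 (20 mM per footnote; 25 mM in methods). Equilibrated complex precipitated twice with ethanol to remove unbound drug. Molar DNA/drug ratio based on total bound drug, intercalative plus covalent.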

[20] = ratio of DNA to compound bound entirely by covalent bonding to DNA base.; assay type: functional
In short: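 [3H]Drug and purified calf thymus DNA dialyzed at 37 °C in Tris HCl buffer; complex twice ethanol-precipitated to remove unbound drug. Molar DNA/drug ratio calculated from drug bound only covalently to DNA bases.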

L1210 [21] = test: Inhibition of synthesis of [5-3H]-uridine into RNA in L1210 cells.; assay type: functional, cell-based, Mus musculus; in short: as §5
Bos taurus = organism: Bos taurus; test: Thermal denaturation of calf thymus DNA measured as ΔTm; settings: cattle, in vitro

Structure (SMILES)	IC50 (B16; Mus musculus, B16)	IC50 (L1210 [1]; Mus musculus, L1210)	Dose (L1210 [2])	ILS (Mus musculus [4])	ILS (Mus musculus [5])	Dose (Mus musculus [6])	MST (Mus musculus [7])	MST (Mus musculus [8])	MST (P388/ADR [9])	Dose (P388/ADR [10])	IC50 (P388/ADR [11]; Mus musculus, P388/ADR)	ILS (P388/ADR [12])	Dose (Mus musculus [13])	ILS (Mus musculus [15])	IC50 (L1210 [16])	MST (Mus musculus [17])	Ratio [19]	other results
Cc1c2oc3c(C)c(OC[C@H]4CO4)cc(C(=O)N[C@@H]4C(=O)N[C@H](C(C)C)C(=O)N5CCC[C@H]5C(=O)N(C)CC(=O)N(C)[C@@H](C(C)C)C(=O)O[C@@H]4C)c3nc-2c(C(=O)N[C@@H]2C(=O)N[C@H](C(C)C)C(=O)N3CCC[C@H]3C(=O)N(C)CC(=O)N(C)[C@@H](C(C)C)C(=O)O[C@@H]2C)c(N)c1=O [listing 1 of 2 here]	0.002 µM	0.0231 µM	0.05 mg/kg	199%	105%	0.6 mg/kg	39 days	41.5 days	45 days	0.3 mg/kg	0.04 µM	400%	1 mg/kg	70%	–	–	–	%ILS (Mus musculus [3]): 89%; MST (Mus musculus [14]): 56 days
Cc1c2oc3c(C)c(OC[C@H]4CO4)cc(C(=O)N[C@@H]4C(=O)N[C@H](C(C)C)C(=O)N5CCC[C@H]5C(=O)N(C)CC(=O)N(C)[C@@H](C(C)C)C(=O)O[C@@H]4C)c3nc-2c(C(=O)N[C@@H]2C(=O)N[C@H](C(C)C)C(=O)N3CCC[C@H]3C(=O)N(C)CC(=O)N(C)[C@@H](C(C)C)C(=O)O[C@@H]2C)c(N)c1=O [listing 2 of 2 here]	–	–	–	–	–	–	–	–	–	–	–	–	–	–	0.06 µM	–	–	–
Cc1c2oc3c(C)c(OCC4CO4)cc(C(=O)N[C@@H]4C(=O)N[C@H](C(C)C)C(=O)N5CCC[C@H]5C(=O)N(C)CC(=O)N(C)[C@@H](C(C)C)C(=O)O[C@@H]4C)c3nc-2c(C(=O)N[C@@H]2C(=O)N[C@H](C(C)C)C(=O)N3CCC[C@H]3C(=O)N(C)CC(=O)N(C)[C@@H](C(C)C)C(=O)O[C@@H]2C)c(N)c1=O (stereo in doubt)	–	–	–	143%	74%	0.9 mg/kg	33 days	–	43 days	0.8 mg/kg	–	377%	–	–	–	53 days	–	IC50 (B16): 0.0035 µM; IC50 (L1210 [1]): 0.0568 µM; IC50 (P388/ADR [11]): 0.135 µM; ILS (Mus musculus [18]): 60%
Cc1c2oc3c(C)c(OCC4CO4)cc(C(=O)N[C@@H]4C(=O)N[C@@H](C(C)C)C(=O)N5CCC[C@H]5C(=O)N(C)CC(=O)N(C)[C@@H](C(C)C)C(=O)O[C@H]4C)c3nc-2c(C(=O)N[C@@H]2C(=O)N[C@@H](C(C)C)C(=O)N3CCC[C@H]3C(=O)N(C)CC(=O)N(C)[C@@H](C(C)C)C(=O)O[C@H]2C)c(N)c1=O (stereo in doubt)	–	–	–	–	–	–	–	–	–	–	–	–	–	–	–	–	32	Ratio [20]: 520
Cc1c2oc3c(C)c(OCC4CO4)cc(C(=O)N[C@@H]4C(=O)N[C@H](C(C)C)C(=O)N5CCC[C@H]5C(=O)N(C)CC(=O)N(C)[C@@H](C(C)C)C(=O)O[C@@H]4C)c3nc-2c(C(=O)N[C@@H]2C(=O)N[C@H](C(C)C)C(=O)N3CCC[C@H]3C(=O)N(C)CC(=O)N(C)[C@@H](C(C)C)C(=O)O[C@@H]2C)c(N)c1=O (stereo in doubt; 3b)	–	–	–	–	–	–	–	–	–	–	–	–	–	–	0.08 µM	–	–	IC50 (L1210 [21]; l1210): 0.024 µM
Cc1c2oc3c(C)ccc(C(=O)N[C@@H]4C(=O)N[C@H](C(C)C)C(=O)N5CCC[C@H]5C(=O)N(C)CC(=O)N(C)[C@@H](C(C)C)C(=O)O[C@@H]4C)c3nc-2c(C(=O)N[C@@H]2C(=O)N[C@H](C(C)C)C(=O)N3CCC[C@H]3C(=O)N(C)CC(=O)N(C)[C@@H](C(C)C)C(=O)O[C@@H]2C)c(N)c1=O [DACTINOMYCIN] (I: T[dV]P[Sar][NMeV] / II: T[dV]P[Sar][NMeV]; ester I:1-I:C, II:1-II:C; linker I:N-II:N via Actinocin(1to9))	0.003 µM	0.0601 µM	0.025 mg/kg	55%	52%	0.3 mg/kg	29 days	33.5 days	12 days	0.075 mg/kg	2.5 µM	33%	0.9 mg/kg	36%	0.38 µM	45 days	26	IC50 (L1210 [21]; Mus musculus, L1210): 0.019 µM; ILS (Mus musculus [3]): 52%; ΔTm (Bos taurus): 7.1
